# SUMO1 PPI mod: alters human SUMO1 binding to SIM partners; 0.33% of 360,000 active; inhibition, % at 20 µM; SUMO1 binding to a labelled peptide, TR-FRET, 1 h; P63165; AID 602429; in the data active means inhibition above about 37%
# Target sequence (P63165 whole entry, looked up): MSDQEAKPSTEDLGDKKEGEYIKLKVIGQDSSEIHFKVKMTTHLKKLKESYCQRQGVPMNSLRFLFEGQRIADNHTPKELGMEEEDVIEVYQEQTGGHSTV
# STEP inh: blocks human striatal-enriched tyrosine phosphatase. P54829. recombinant STEP, OMFP fluorogenic substrate, fluorescence. inhibition, % at 20 µM. 0.25% of 360,000 active;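 active means inhibition at 20 µM, scaled per plate between control wells, above about 37%, limit read from the data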
#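 medium = Bis-Tris buffer pH 6.0, 2.5 mM DTT, 0.005% Tween 20 | test system = STEP (striatal-enriched tyrosine phosphatase) enzyme, cell-free | measure = normalized % inhibition | compound dosing = 20 µM, 1% DMSO | also added = 25 µM OMFP | schedule = reaction 20 min, ambient temperature | measured by = fluorescence read at 480 nm ex / 540 nm em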
# LMPTP block: LMPTP (human) inhibition | recombinant LMPTP-A, OMFP fluorogenic substrate, fluorescence intensity | inhibition, % at 20 µM | 0.22% of 360,000 active | AID 651560;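 active means compounds that cut the enzyme signal by at least half of the control window in the single-dose screen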
# Target sequence (P24666 whole entry, looked up): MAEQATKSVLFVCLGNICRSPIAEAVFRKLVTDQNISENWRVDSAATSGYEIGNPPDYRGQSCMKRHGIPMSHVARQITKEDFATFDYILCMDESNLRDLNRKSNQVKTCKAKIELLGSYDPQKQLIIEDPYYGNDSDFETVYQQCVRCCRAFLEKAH
#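 material = LMPTP-A | quantity = 0.625 nM enzyme | reagent = OMFP substrate, 400 µM final | buffer or medium = Bis-Tris pH 6.0, DTT, detergent | detection = endpoint fluorescence intensity from OMFP dephosphorylation | dosing = single 20 µM dose | read-out basis = % inhibition relative to no-enzyme and uninhibited control wells | control set = no-enzyme and uninhibited controls | timing = 50 min at room temperature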
# Scp-1 inhibitor: blocks human Scp-1 phosphatase activity; Q9GZU7; Recombinant Scp1, phosphopeptide, malachite green phosphate absorbance; inhibition, % at 20 µM; 0.88% of 340,000 active;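 active means inhibition above about 50% at 20 µM, limit read from the data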
# Target sequence (Q9GZU7 76-261 limits assumed): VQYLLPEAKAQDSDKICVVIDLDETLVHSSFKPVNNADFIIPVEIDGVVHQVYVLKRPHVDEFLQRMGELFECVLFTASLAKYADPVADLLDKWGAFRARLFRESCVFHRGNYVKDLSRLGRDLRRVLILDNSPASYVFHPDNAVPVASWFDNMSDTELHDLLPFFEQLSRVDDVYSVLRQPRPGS
#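 Test system: SCP-1 phosphatase catalytic domain, residues 76-261; measured by: colorimetric phosphate reagent with accelerator and stabiliser, absorbance at 630 nm; timing: enzyme reaction 45 min at room temperature, colour 5 min, stabilisation 30 min; also added: Phosphorylated 17-residue peptide substrate; compound dosing: one concentration, 20 µM, with 1.0% DMSO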
# GRK2 inh: blocks RNA aptamer binding to human GRK2; P25098; bead flow cytometry, FAM-aptamer displacement from GRK2; inhibition of aptamer binding, % at 10 µM; 0.59% of 330,000 active;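 active means inhibition of aptamer binding above 40%, roughly 3 SD of noise, on plates passing a quality check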;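 further: median bead fluorescence of bound FAM aptamer so fluorescent compounds give negative values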
# DNMT1 inh: DNMT1 (human) enzyme inhibition | P26358 | DNMT1 molecular beacon, Hinp1I cleavage, fluorescence | inhibition (reported as % activation of signal), % at 10 µM | 0.83% of 360,000 active; in the data active means inhibition above about 50%
# A number is an active result; . = inactive; / = no result given; + = active, no number. Shown are actives, neighbours in structure and some others; about 2.1% of the full set was active somewhere.
SMILES,SUMO1 PPI mod,STEP inh,LMPTP block,Scp-1 inhibitor,GRK2 inh,DNMT1 inh
CC(=O)c1c(C)[nH]c(C(=O)OCC(=O)N2CCN(c3ccccc3)CC2)c1C,.,.,.,/,/,.
O=C(Nc1ccc(N2CCOCC2)cc1)c1ccc2nc(-c3ccco3)c(-c3ccco3)nc2c1,.,.,.,.,.,.
COc1ccc(C2CC(=O)C(C(c3ccc(O)cc3)C3C(=O)CC(c4ccc(OC)cc4)CC3=O)C(=O)C2)cc1 (centres undefined),/,/,/,/,52.0,/
CCN(CC)c1ccc2cc(-c3nc4ccccc4[nH]3)c(=O)oc2c1,.,.,.,.,.,+
C[C@H](CO)N1C[C@H](C)[C@H](CN(C)S(=O)(=O)c2ccccc2)Oc2c(NS(C)(=O)=O)cccc2C1=O,.,.,.,.,.,.
CN(C)c1ccc(CNC(=O)C2(C)Cc3c(-c4cccc(C(F)(F)F)c4)ccnc3O2)cc1 (centres undefined),.,.,.,/,/,.
CCN(C)C1CN(Cc2cn(Cc3cccc(C(F)(F)F)c3)nn2)S(=O)(=O)C1 (centres undefined),.,/,.,/,/,/
O=C(NCc1cccc(Cl)c1)c1cccc(S(=O)(=O)N2CCCC2)c1,.,.,.,.,.,.
CC1(C)C[C@H]2C3=CCC4[C@@]5(C)CC[C@H](O)[C@](C)(CO)C5CC[C@@]4(C)[C@]3(C)C[C@H]3O[C@@H]1[C@H](O)[C@]32CO (some centres undefined),47,.,.,.,.,.
O=C(O)C1C2C=CC(O2)C1C(=O)Nc1ccc2c(c1)OCCO2 (centres undefined),/,/,/,/,.,/
COc1ccc(Cc2c(C(C)(C)C)nc3ccc(Cl)cn23)c(C)c1,.,.,.,/,/,103.7
Cc1c2cc(O)c(=O)cc-2oc2cc(O)c(O)cc12,.,.,80,71,.,186
COc1ccc(N2CSC3=C(C#N)C(c4cccc(OC)c4OC)CC(=O)N3C2)cc1 (centres undefined),.,.,.,52,.,.
CCN(CC)S(=O)(=O)c1cc(NC(=O)Cn2ncc(Cl)c(Cl)c2=O)ccc1C,.,.,.,89,.,.
O=C(NCc1cc(C(F)(F)F)ccc1Cl)c1cccc2c1C(=O)c1ccc(N3CCCCC3)cc1S2(=O)=O,.,.,.,.,.,.
CC(C)NC(=O)c1sc(=S)n2c1[nH]c(=O)c1ccc(C(=O)NCCc3ccc(Cl)cc3)cc12,.,40.0,.,.,.,.
Cc1ccc(C)c(NC(=O)CN2C(=O)C3CC=CCC3C2=O)c1 (centres undefined),.,.,.,/,/,.
COc1cc2c(oc(=O)c3cc(C)cc(OC)c32)c2c(C3OC(C)C(O)C(C)(O)C3O)ccc(O)c12 (centres undefined),.,.,.,.,/,63
COc1ccc(-c2cc(C(=O)NCc3cccc(C(F)(F)F)c3)[nH]n2)c(C)c1,.,.,.,/,/,.
C#CCOCCOCCOCCNc1nc(N2CCN(C(=O)CCCCCCCCCCNC(=O)[C@H](CCCCN)n3cc(C[C@@H](C)CC)nn3)CC2)nc(N2CCN(C(=O)CCCCCCCCCCNC(=O)[C@H](CCCCN)n3cc(C[C@@H](C)CC)nn3)CC2)n1,67,.,.,53,.,.
O=C(/C=C/c1ccco1)Nc1cccc2cccnc12,.,.,50.1,.,.,63.4
COc1cccc(/C=c2\sc3nc(-c4cccs4)nn3c2=O)c1OC,.,.,.,.,.,.
O=C(Cn1cc(COc2ccc(Br)cc2)nn1)c1ccc(O)cc1,.,.,.,.,/,.
CC[n+]1c(/C=C/C=C/N(C(C)=O)c2ccccc2)sc2cc(OC)ccc21,/,/,/,61,80,/
COc1ccccc1-c1cnc(C(O)c2cc(C)c(OC)c(C)c2)[nH]1 (centres undefined),.,.,.,/,/,.
SMILES,SUMO1 PPI mod,STEP inh,LMPTP block,Scp-1 inhibitor,GRK2 inh,DNMT1 inh
COC(=O)C[C@H]1C=C[C@H](NC(=O)c2cccc(F)c2)[C@@H](CO)O1,.,/,.,/,/,/
CN(C)c1ccc(C=c2c3ccccc3n3c2c2ccccc2[n+]3C)cc1,118.9,.,77.6,.,/,.
CCC(C(=O)OCC(=O)Nc1ccc2[nH]c(=O)[nH]c2c1)c1ccccc1 (centres undefined),43,.,.,.,.,.
O=C(CSC1=NS(=O)(=O)c2ccccc2N1)Nc1ccccc1F,.,.,.,.,.,.
CCCCCC(=O)NC(NC(=S)NC1CCS(=O)(=O)C1)C(Cl)(Cl)Cl (centres undefined),59,.,.,.,.,.
Cc1cc(N2CCN(S(=O)(=O)c3ccc(Cl)c(Cl)c3)CC2)c2ccccc2n1,.,.,54.6,.,.,.
COc1ccc(CCC(=O)Nc2c(-c3ccc(N(C)C)cc3)[nH][nH]c2=O)cc1,47.0,.,.,/,/,58.3
Cc1ccc(C(=O)c2c(C)oc3c2C(=O)C(=O)c2ccccc2-3)cc1,.,.,.,.,.,52
COCCCNc1c2c3c(cccc3[nH]c1=O)C(=O)c1ccccc1-2,.,.,.,.,.,+
O=C(NCc1cccnc1)C1C2C=CC(C2)C1C(=O)Nc1cccc(C(F)(F)F)c1 (centres undefined),40,.,.,/,/,.
CCc1n[nH]c(=S)n1/N=C/c1cc(Br)c(O)c(OC)c1,.,.,.,.,.,.
CCc1ccc(OCC(=O)NNC(=O)CSc2ncnc3sc(C)c(C)c23)cc1,.,.,.,.,.,.
O=C(CC1CCCC1)N1CCN(S(=O)(=O)c2c(F)cccc2F)CC1,.,.,.,/,/,.
COc1ccc(S(=O)(=O)NCc2cccnc2)cc1NC(=O)c1ccccc1C,.,.,.,.,/,53.5
O=C(NCc1ccco1)c1cc2c(s1)CSC2,/,/,/,99.0,.,/
CSc1ccc(/C=N/NC(=O)c2cc(O)cc(O)c2)cc1,.,.,.,.,.,.
COc1ccc(C2=CC(=O)CC(c3ccc(OC)cc3)C2)cc1 (centres undefined),.,.,.,.,.,.
CC(=O)c1cccc(Nc2cc(C)nc3ccccc23)c1,.,.,.,.,.,.
COc1ccccc1C#Cc1cnc2c(c1)C(=O)N([C@H](C)CO)C[C@@H](C)[C@@H](CN(C)C(=O)c1ccc3c(c1)OCO3)O2,.,.,.,/,/,.
Cc1ccc2c(c1)C(=O)N1[C@H]3c4ccccc4OC[C@@H]3[C@H](c3ccccc3)[C@]1(C)C(=O)N2,.,.,.,.,93.0,.
COCCOC(=O)c1c(NC(=O)COC(=O)Cc2cccc(OC)c2)sc(C(N)=O)c1C,.,.,.,.,83,.
CN(C)CCNc1ccc2ncn3c4ccc(O)cc4c(=O)c1c23,.,.,62.6,.,/,85.9
CC(=O)c1sc(Nc2nc3cc4c(cc3s2)OCO4)nc1C,40.0,.,.,.,/,.

# From PubChem
